Reference: ChEMBL document CHEMBL1139629 (Bioorg Med Chem Lett, 2005)

How the values were obtained:
Rattus norvegicus = species on record: Rattus norvegicus; experiment: Inhibition concentration against ADP-induced platelet aggregation using rat platelet rich plasma; type: functional
Procedure, shortened: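 Aggregation was induced with ADP in rat platelet-rich plasma, and IC50 was taken from inhibition of aggregation. Values are the mean of two or three experiments.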

Cell line = experiment: Inhibition concentration against ADP-induced platelet aggregation using human platelet rich plasma; type: functional, cell-based
Procedure, shortened: (§1)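 Functional IP agonism was measured as inhibition of ADP-induced aggregation in platelet-rich plasma from human, rat, dog or monkey. IC50 was taken from the inhibition of aggregation.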

[1] = molecular target: T1, Prostaglandin E2 receptor EP3 subtype (Homo sapiens, UniProt P43115); experiment: Displacement of [3H]PGE-2 from human Prostanoid EP3 receptor
T1 sequence (P43115 whole entry): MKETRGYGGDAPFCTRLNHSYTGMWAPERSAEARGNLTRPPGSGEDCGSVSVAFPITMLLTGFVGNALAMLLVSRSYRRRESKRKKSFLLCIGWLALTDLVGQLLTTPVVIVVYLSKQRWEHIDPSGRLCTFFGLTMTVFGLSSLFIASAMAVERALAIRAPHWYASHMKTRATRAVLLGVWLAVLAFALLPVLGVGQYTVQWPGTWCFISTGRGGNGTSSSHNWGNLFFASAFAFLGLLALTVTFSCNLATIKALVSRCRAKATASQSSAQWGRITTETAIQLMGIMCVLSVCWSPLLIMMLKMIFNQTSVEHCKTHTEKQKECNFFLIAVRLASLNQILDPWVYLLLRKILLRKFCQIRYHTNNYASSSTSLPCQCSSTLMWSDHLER

[2] = molecular target: Prostaglandin E2 receptor EP4 subtype (Homo sapiens, UniProt P35408); experiment: Displacement of [3H]PGE-2 from human Prostanoid EP4 receptor
Prostaglandin E2 receptor EP4 subtype, sequence (P35408 whole entry): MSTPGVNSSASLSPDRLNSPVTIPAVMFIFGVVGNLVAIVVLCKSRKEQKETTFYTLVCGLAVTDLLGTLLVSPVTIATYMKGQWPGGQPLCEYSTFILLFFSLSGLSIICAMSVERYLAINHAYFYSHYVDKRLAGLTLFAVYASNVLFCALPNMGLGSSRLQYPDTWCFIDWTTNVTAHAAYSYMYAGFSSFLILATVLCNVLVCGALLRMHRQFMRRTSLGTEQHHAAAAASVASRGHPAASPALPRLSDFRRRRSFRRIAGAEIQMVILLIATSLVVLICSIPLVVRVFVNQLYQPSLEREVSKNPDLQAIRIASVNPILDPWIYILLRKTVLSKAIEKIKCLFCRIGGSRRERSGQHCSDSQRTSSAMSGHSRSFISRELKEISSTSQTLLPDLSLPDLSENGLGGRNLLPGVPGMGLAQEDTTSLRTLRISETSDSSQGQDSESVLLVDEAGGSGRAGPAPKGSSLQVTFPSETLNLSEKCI

[3] = molecular target: Prostaglandin E2 receptor EP2 subtype (Homo sapiens, UniProt P43116); experiment: Displacement of [3H]-PGE-2 from human Prostanoid EP2 receptor
Prostaglandin E2 receptor EP2 subtype, sequence (P43116 whole entry): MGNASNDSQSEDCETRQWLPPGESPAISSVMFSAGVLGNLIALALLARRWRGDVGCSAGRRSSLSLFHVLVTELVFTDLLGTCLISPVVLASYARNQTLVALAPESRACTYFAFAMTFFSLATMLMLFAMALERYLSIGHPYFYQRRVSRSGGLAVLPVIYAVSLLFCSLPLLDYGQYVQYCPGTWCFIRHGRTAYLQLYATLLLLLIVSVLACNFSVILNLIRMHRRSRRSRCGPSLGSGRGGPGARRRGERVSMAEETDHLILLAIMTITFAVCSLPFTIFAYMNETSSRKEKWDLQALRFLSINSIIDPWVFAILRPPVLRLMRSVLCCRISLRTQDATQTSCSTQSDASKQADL

[4] = molecular target: T2, Prostaglandin E2 receptor EP1 subtype (Homo sapiens, UniProt P34995); experiment: Displacement of [3H]PGE-2 from human Prostanoid EP1 receptor
T2 sequence (P34995 whole entry): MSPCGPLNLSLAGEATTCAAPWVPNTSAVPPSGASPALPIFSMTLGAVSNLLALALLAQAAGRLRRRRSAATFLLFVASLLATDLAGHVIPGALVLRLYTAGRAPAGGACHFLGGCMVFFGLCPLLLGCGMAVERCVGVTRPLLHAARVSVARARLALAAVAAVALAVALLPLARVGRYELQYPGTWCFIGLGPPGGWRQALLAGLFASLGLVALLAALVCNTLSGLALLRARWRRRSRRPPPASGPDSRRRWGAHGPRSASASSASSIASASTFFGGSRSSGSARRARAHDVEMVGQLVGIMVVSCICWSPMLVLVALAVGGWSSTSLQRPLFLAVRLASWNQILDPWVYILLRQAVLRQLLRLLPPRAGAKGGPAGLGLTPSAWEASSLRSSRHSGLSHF

Prostacyclin receptor = Prostacyclin receptor (Homo sapiens, UniProt P43119); experiment: Displacement of [3H]iloprost from human Prostanoid IP receptor
Prostacyclin receptor, sequence (P43119 whole entry): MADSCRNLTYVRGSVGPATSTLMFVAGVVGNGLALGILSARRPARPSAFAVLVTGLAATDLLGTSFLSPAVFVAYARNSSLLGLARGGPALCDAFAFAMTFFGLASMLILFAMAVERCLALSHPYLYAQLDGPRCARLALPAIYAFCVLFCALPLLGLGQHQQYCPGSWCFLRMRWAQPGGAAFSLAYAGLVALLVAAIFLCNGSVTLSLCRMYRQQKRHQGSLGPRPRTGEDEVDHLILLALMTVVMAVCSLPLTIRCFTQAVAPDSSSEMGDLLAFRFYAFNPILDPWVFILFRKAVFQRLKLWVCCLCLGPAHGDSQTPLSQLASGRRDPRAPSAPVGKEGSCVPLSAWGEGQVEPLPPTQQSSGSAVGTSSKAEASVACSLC
Procedure, shortened: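 Competitive radioligand binding using cloned human IP receptor, measuring displacement of [3H]-iloprost.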

[5] = molecular target: Prostaglandin F2-alpha receptor (Homo sapiens, UniProt P43088); experiment: Displacement of [3H]PGF-2 from human Prostanoid FP receptor
Prostaglandin F2-alpha receptor, sequence (P43088 whole entry): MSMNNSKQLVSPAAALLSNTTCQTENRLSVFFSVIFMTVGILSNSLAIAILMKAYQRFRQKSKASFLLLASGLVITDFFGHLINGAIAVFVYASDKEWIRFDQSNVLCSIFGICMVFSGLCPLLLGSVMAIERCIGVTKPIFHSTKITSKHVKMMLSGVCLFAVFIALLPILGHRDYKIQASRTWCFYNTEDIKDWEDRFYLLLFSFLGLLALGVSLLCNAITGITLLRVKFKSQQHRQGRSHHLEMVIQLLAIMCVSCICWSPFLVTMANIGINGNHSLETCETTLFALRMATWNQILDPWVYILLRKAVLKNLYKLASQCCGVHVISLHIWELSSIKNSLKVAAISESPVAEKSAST

[6] = molecular target: T3, Prostaglandin D2 receptor (Homo sapiens, UniProt Q13258); experiment: Displacement of [3H]PGD-2 from human Prostanoid DP receptor
T3 sequence (Q13258 whole entry): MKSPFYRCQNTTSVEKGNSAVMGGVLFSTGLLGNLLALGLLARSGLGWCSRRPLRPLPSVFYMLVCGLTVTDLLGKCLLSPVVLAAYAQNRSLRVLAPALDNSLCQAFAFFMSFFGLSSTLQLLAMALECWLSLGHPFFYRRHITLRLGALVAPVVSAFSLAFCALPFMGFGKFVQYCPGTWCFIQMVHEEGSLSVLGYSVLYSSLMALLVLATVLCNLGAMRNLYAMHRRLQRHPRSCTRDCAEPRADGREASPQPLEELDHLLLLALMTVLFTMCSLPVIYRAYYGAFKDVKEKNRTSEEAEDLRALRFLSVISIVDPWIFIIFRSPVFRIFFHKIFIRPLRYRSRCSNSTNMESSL

[7] = Area under curve in rat after oral administration at 10 mg/kg dose; type: ADME, organism-based; parameters: dose 10 mg/kg, route oral; details: in vivo
[8] = Total clearance in rat after intravenous administration at 10 mg/kg dose; type: ADME, organism-based; parameters: dose 10 mg/kg, route intravenous; details: in vivo, read-out: CLtot
Monkey = experiment: Inhibition concentration against ADP-induced platelet aggregation using monkey platelet rich plasma; type: functional; details: Cercopithecidae; procedure, shortened: as §1
[9] = Half life in rat after intravenous administration at 10 mg/kg dose; type: ADME, organism-based; parameters: dose 10 mg/kg, route intravenous; details: in vivo
[10] = Bioavailability in rat after […] administration at 10 mg/kg dose; type: ADME, organism-based; details: in vivo, read-out: Ba
Canis familiaris = species on record: Canis familiaris; experiment: Inhibition concentration against ADP-induced platelet aggregation using dog platelet rich plasma; type: functional; details: Canis lupus familiaris; procedure, shortened: as §1
Thromboxane A2 receptor = molecular target: T4, Thromboxane A2 receptor (Homo sapiens, UniProt P21731); experiment: Displacement of [3H]SQ-29,548 from human Prostanoid TP receptor
T4 sequence (P21731 whole entry): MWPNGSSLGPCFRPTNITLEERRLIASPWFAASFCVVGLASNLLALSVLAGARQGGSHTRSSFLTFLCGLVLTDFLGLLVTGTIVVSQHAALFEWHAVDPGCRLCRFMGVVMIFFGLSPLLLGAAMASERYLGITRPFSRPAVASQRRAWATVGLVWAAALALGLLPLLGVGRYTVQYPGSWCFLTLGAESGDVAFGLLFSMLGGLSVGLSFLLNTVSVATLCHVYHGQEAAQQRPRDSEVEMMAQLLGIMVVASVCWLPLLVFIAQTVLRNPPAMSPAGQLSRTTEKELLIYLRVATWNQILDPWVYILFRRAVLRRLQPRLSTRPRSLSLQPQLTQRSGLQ

dog (Canis familiaris) = experiment: Area under curve in dog after oral administdogion at 0.32 mg/kg dose; details: in vivo
[11] = Maximum concentration in rat after oral administration at 10 mg/kg dose; type: ADME, organism-based; parameters: dose 10 mg/kg, route oral; details: in vivo
[12] = Total clearance in dog after intravenous administration at 0.32 mg/kg dose; type: ADME, organism-based, Canis lupus familiaris; parameters: dose 0.32 mg/kg, route intravenous; details: in vivo, read-out: CLtot

IC50 (Rattus norvegicus) [nM]	IC50 (Cell line) [nM]	Ki [1] [nM]	Ki [2] [nM]	Ki [3] [nM]	Ki [4] [nM]	Ki (Prostacyclin receptor) [nM]	SMILES	other results
7400	5.8	> 10000	> 10000	> 1000	> 1000	110	O=C(O)COc1cccc2c1CC[C@](O)(COC(=O)N(c1ccccc1)c1ccccc1)C2O (single isomer, unassigned)	–
–	2.5	–	–	–	–	–	CC#CCC(C)[C@H](O)/C=C/[C@@H]1[C@H]2C/C(=C/CCCC(=O)O)C[C@H]2C[C@H]1O (stereo not given in full) [ILOPROST]	–
–	–	> 10000	> 10000	> 1000	> 1000	12	O=C(O)COc1cccc2c1CCC[C@H]2N1CCC[C@@H]1c1nc(-c2ccccc2)c(-c2ccccc2)o1	Ki [5]: > 1000 nM; Ki [6]: > 1000 nM; Ki (Thromboxane A2 receptor): > 1000 nM
> 10000	91	–	–	–	–	–	O=C(O)COc1cccc2c1CCC(COC(=O)N(c1ccccc1)c1ccccc1)=C2	–

Second part, the molecule before the results:

SMILES	IC50 (Rattus norvegicus) [nM]	IC50 (Cell line) [nM]	Ki [1] [nM]	Ki [2] [nM]	Ki [3] [nM]	Ki [4] [nM]	Ki (Prostacyclin receptor) [nM]	other results
O=C(O)COc1cccc2c1CC[C@](O)(COC(=O)N(c1ccccc1)c1ccccc1)[C@H]2O	> 10000	1300	–	–	–	–	–	–
O=C(O)COc1cccc2c1CC[C@H](COC(=O)N(c1ccccc1)c1ccccc1)[C@H]2O	> 10000	3200	–	–	–	–	–	–
CCC/C(CC1CCc2c(cccc2OCC(=O)O)C1)=N\OC(c1ccccc1)c1ccccc1 (stereo not given) [AP-227]	5600	150	–	–	–	–	–	–
O=C(O)COc1cccc2c1CC[C@](O)(COC(=O)N(c1ccccc1)c1ccccc1)C2	1400	18	8200	> 10000	> 10000	9600	8.9	Ki [5]: > 10000 nM; Ki [6]: 2300 nM; AUC [7]: 1590 ng·h/mL; clearance [8]: 38 mL/min/kg; IC50 (Monkey): 13 nM; half-life [9]: 1.81 h; bioavailability [10]: 38%; IC50 (Canis familiaris): 480 nM; Ki (Thromboxane A2 receptor): > 10000 nM; AUC (dog (Canis familiaris)): 2200 ng·h/mL; Cmax [11]: 342 ng/mL; clearance [12]: 2.31 mL/min/kg
O=C(O)COc1cccc2c1CC[C@H](COC(=O)N(c1ccccc1)c1ccccc1)C2O (single isomer, unassigned)	> 10000	170	–	–	–	–	–	–
O=C(O)COc1cccc(C[C@@H]2CCCC=C2c2nc(-c3ccccc3)c(-c3ccccc3)o2)c1	–	–	6800	–	> 1000	> 1000	–	Ki [5]: > 1000 nM; Ki [6]: > 1000 nM; Ki (Thromboxane A2 receptor): > 1000 nM
O=C(O)COc1cccc2c1CC[C@@](O)(COC(=O)N(c1ccccc1)c1ccccc1)C2	> 10000	270	–	–	–	–	–	–
O=C(O)COc1cccc2c1CCC(COC(=O)N(c1ccccc1)c1ccccc1)C2 (stereo not given)	> 10000	53	1900	> 10000	> 1000	> 1000	140	–
